# Reference: PubChem BioAssay AID617 (SRMLSC, 2007)
# Tested on: E. coli BW25113 ΔtolC growth inhibition, OD615
# Test: growth inhibitors of E. coli tolC mutant, dose response, strain BW25113 ΔtolC::kan (AID 617)
# Procedure, shortened: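 Material: E. coli BW25113 ΔtolC::kan bacteria; input: inoculum from 1:1000-diluted 1.5 h subculture; medium: kanamycin-containing LB broth, 50 µg/mL; dosing: compounds in serially diluted dose-response series; incubation: 20 h exposure at 37 °C; measured by: absorbance at 615 nm; control set: chloramphenicol control, 30 µM final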
row,Compound,IC50 [µM]
1,CCc1cccc(NC(=O)c2ccc(NS(=O)(=O)c3c(C)noc3C)cc2)c1,7.16
2,O=S(=O)(Nc1cccc2cccnc12)c1ccc(S(=O)(=O)N2CCCC2)cc1,15.3
3,CC(C)C(C(=O)NCc1ccco1)N(C(=O)CNS(=O)(=O)c1ccc(Cl)cc1)C1CCCC1 (stereo not given),24.8
4,CNc1nc(Nc2ccc(C(C)=O)cc2)nc(OC(C(F)(F)F)C(F)(F)F)n1,20.1
5,CCC1CCCCN1S(=O)(=O)c1ccc2c(c1)CCN2C(=O)C1CCC1 (stereo not given),14.7
6,COc1ccc(-c2n[nH]c(C(F)(F)F)c2-c2cc3ccccc3o2)c(O)c1,1.99
7,Cn1nc(-c2ccc(N3CCOCC3)c(NC(=O)COc3ccccc3)c2)c2ccccc2c1=O,8.7
8,CC1CCCN(S(=O)(=O)c2ccc(C(=O)Nc3nnc(-c4ccccc4Cl)o3)cc2)C1 (stereo not given),0.41
9,Cc1cccc(N2CCN(C(=O)c3cc4n(n3)C(C(F)(F)F)CC(c3ccco3)N4)CC2)c1C (stereo not given),6.74
10,O=C1c2ccccc2C(=O)N1CCC(c1ccc(F)cc1)c1ccco1 (stereo not given),13.4
11,COc1ccccc1C1SCCN1S(=O)(=O)c1cccc(C(F)(F)F)c1 (stereo not given),16.4
12,Fc1ccc(-c2cc(C(F)(F)F)nc(NCC3CCCO3)n2)cc1 (stereo not given),20.7
13,CN(Cc1ccccc1)Cc1nc2c(c(=O)n(C)c(=O)n2C)n1CCCc1ccccc1,14.9
14,Cc1ccc(Cl)cc1N1CCN(C(=O)c2ccc(NS(=O)(=O)c3c(C)noc3C)cc2)CC1,29.4
15,COc1ccc(C(C(O)C(=O)c2c[nH]c3ccccc23)N2CCN(c3ccccc3)CC2)cc1 (stereo not given),7.52
16,CC1Oc2ccccc2N(Cc2ccccc2Cl)C1=O (stereo not given),27.9
17,CCn1c(=O)c(C(=O)Nn2c(C)nc3ccccc3c2=O)c(O)c2ccccc21,3.26
18,CC1(C)Cc2c(sc3c2c(=N)n(Cc2ccco2)c(=O)n3Cc2ccc(Cl)cc2)CO1,13.3
19,Clc1ccccc1OCc1nnc(-c2ccccc2Br)o1,12.4
20,Cc1ccc2cc(CN(Cc3ccccc3)Cc3nnnn3C3CCCC3)c(=O)[nH]c2c1,11.6
21,N#Cc1nc(Cc2ccccc2)oc1NCCc1ccccc1,8.5
22,CCOc1ccccc1NC(=O)c1cc(CC(C)C)oc1C,21.8
23,COc1ccc(C)cc1NC(=O)CSc1nnc(COc2ccccc2)n1Cc1ccco1,22
24,COc1ccc(-c2[nH]ncc2-c2ccc(Cl)cc2)c(O)c1,4.52
25,CCOC(=O)c1cnc(-n2cc(C)cn2)nc1Nc1ccccc1OCC,16
26,Cc1ccc(C(=O)Nc2nc(COc3ccccc3)cs2)s1,101
27,c1ccc2c(c1)CCN(c1nc3cc4c(cc3s1)OCCO4)C2,14.8

row,Compound,IC50 [µM]
1,CN1CCN(CC(=O)N2CCn3c4c(c5cc(C6CCCCC6)ccc53)CCCC42)CC1 (stereo not given),66.7
2,Cc1nc2c(C(=O)NCCC3=CCCCC3)c[nH]n2c(=O)c1Cl,8.36
3,COc1ccc(CN(C(=O)CN2C(=O)COc3ccccc32)C2CCCC2)c(OC)c1,19.1
4,Oc1c(CN2CCCCC2)cc(COCc2ccccc2)c2cccnc12,13.2
5,CC1CCN(c2oc(-c3ccccc3F)nc2C#N)CC1,19.2
6,COc1ccc(-c2[nH]ncc2-c2cnn(-c3ccccc3)c2)c(O)c1,12.5
7,Clc1ccc(C2=Nn3c(nnc3-c3n[nH]c4c3CCC4)SC2)cc1Cl,11
8,O=C(CSc1nc2ccccc2o1)Nc1ccccc1N1CCCCCC1,11.7
9,CCCC1=C(C(=O)OCC)C(c2cc(Cl)cc(OC)c2OCC(=O)OCC)NC(=O)N1 (stereo not given),24.5
10,Cc1cc(C)n(-c2nc(NC(C)C)nc(NC(C)C)n2)n1,2.96
11,CN(c1cccc(NC(=O)Nc2cccc(Cl)c2)c1)S(C)(=O)=O,12.7
12,O/N=C(\c1ccc(Cl)cc1)c1cc2ccccc2o1,5.7
13,CCc1c(O)nc(SCC(=O)Nc2ccc(C)cc2)n(C2CCCCC2)c1=O,7.36
14,Cc1ccc(-c2csc3ncnc(Sc4nnc(CN5CCCCCC5=O)o4)c23)cc1,21.6
15,COc1ccc(NC(=O)N2CCCC(c3nc(-c4ccc(C(C)C)cc4)no3)C2)cc1 (stereo not given),16.9
16,COc1ccccc1-c1cc(C(=O)NCc2ccccc2)no1,17.1
17,CC(C)c1nnc(NC(=O)c2c(O)c3cccc4c3n(c2=O)CC4)s1,34.7
18,CCOC(=O)c1ccc(NC(=O)CSc2nc(SC)ns2)cc1,9.73
19,COc1ccc(-c2nc3oc4cc(OC)ccc4c(=O)c3c(=O)n2Cc2ccco2)cc1,2.33
20,c1ccc(CC2CCN(Cc3nc(-c4ccccc4)no3)CC2)cc1,13.4
21,COC(=O)c1ccc(/C(O)=C(\C#N)c2nc3ccccc3s2)cc1,2.51
22,CC1Cc2ccccc2N1C(=O)Cn1c(=O)oc2cc(S(=O)(=O)NC3CCCC3)ccc21 (stereo not given),4.39
23,CC1CN(c2nc3c(c(=O)n(Cc4ccc(Cl)c(Cl)c4)c(=O)n3C)n2C)CC(C)O1 (stereo not given),20.4
24,CCc1ccc2[nH]c(=O)c(C(c3nnnn3CCOC)N3CCN(c4ccc(F)cc4)CC3)cc2c1 (stereo not given),35.7
25,C=CCc1cc(C)ccc1OCC(O)CN1CCN(c2ccccc2)CC1 (stereo not given),17
26,C=C(C)COc1ccc(-c2[nH]ncc2Oc2cccc(OC)c2)c(O)c1,6
27,CC(C)N(Cc1nc(-c2ccccc2)no1)C(=O)c1ccc(Cl)cc1,19.5

row,Compound,IC50 [µM]
1,Cc1cccc(Cn2c(=O)c3c(nc4n3CCCN4Cc3ccccc3)n(C)c2=O)c1,20
2,CCN(C(=O)c1cc2cc3ccc(C)cc3nc2o1)c1ccc(OC)cc1,19
3,CCOC(=O)c1c(NC(=O)C(F)(OC)C(F)(F)F)sc(C(=O)N2CCCCC2)c1C (stereo not given),24.6
4,Cc1ccc(NC(=O)N2CCC(c3nc4c(nnn4Cc4cccc(Cl)c4)c(=O)[nH]3)CC2)cc1,13.5
5,CCn1c(C(=O)N2CCC(Cc3ccccc3)CC2)cc2sccc21,10.2
6,COc1ccc(/C=N/n2c(SC)nnc2-c2ccccc2)cc1C,16.5
7,C=C(C)C1CCC(C)=C1COC(=O)Nc1ccccc1 (stereo not given),12.2
8,Brc1ccc(CSc2nnc(-c3ccccn3)n2Cc2ccco2)cc1,9.85
9,O=C(CSc1nc2ccccc2o1)Nc1nc2c(s1)CCCC2,8.02
10,COC(=O)c1[nH]c2ccccc2c1NC(=O)CN1CCN(c2cccc(OC)c2)C(C)C1 (stereo not given),18.6
11,Cc1ccccc1OCCCN1C(=O)C(=O)c2cccc(C)c21,103
12,Cc1cccc(N2CC(c3nc4ccccc4n3C)CC2=O)c1C (stereo not given),4.93
13,O=C(CSc1n[nH]c(-c2ccco2)n1)N1c2ccccc2Sc2ccccc21,9.51
14,Clc1ccc(OCCCc2nc(-c3cccnc3)no2)c(Cl)c1,17.2
15,Cc1cccc(S(=O)(=O)Nc2nc3ccccc3nc2NCc2ccco2)c1,6.92
16,CC(C)(C)c1ccc(OCc2nc(-c3ccccn3)no2)c(Br)c1,6.81
17,Cc1c(CCC(=O)O)c(=O)oc2cc3occ(-c4ccc(F)cc4)c3cc12,5.48
18,COC(=O)c1sccc1NC(=O)c1ccc(Cl)s1,4.02
19,Cc1nn(-c2ccccc2)c(Cl)c1C(=O)Nc1nnc(C2CCCC2)s1,8.48
20,O=C(Nc1cccc(S(=O)(=O)c2cccc(NC(=O)C3CC3)c2)c1)C1CC1,5.25
21,COc1ccc(Oc2cn[nH]c2-c2ccc(O)cc2O)cc1,7.86
22,CN(c1ccccc1)C(c1ccc(F)cc1)c1nnnn1C1CCCC1 (stereo not given),11.1
23,Cc1cccc(N2C(N)=C(C#N)C(C#N)(C#N)C2c2ccccc2)c1 (stereo not given),13.3
24,Cc1noc(C)c1S(=O)(=O)N(CCc1ccccc1)Cc1ccccc1,16.6
25,O=C(NCc1ccccc1)c1c[nH]c2ccc(S(=O)(=O)Nc3ccc4c(c3)OCCO4)cc2c1=O,9.4
26,Cc1ccc(OCc2nc(C#N)c(NCc3ccc4c(c3)OCO4)o2)cc1,6.03
